PG9 Ab binder: PG9 antibody binding by small molecule. TR-FRET gp120-PG9 antibody binding. inhibition, % at 6.7 µM. 0.43% of 360,000 active; in the data active means inhibition above about 8.5%
MT1-MMP act inh: blocks activation of human MT1-MMP | P50281 | HT1080 RFP-PRO-GFP cells, GFP/RFP ratio fluorescence, overnight; percent of plate control window, DMSO zero | GFP/RFP ratio change, % at 20 µM | 0.061% of 360,000 active;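 active means GFP/RFP ratio change of at least 30% with cell ATP level not reduced by more than half and red fluorescence within 50% of control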
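Test system: HT1080 RFP-PRO-GFP cells; Benchmarks: DMSO and RFP-L50D-GFP cell wells; Timing: cells overnight before dosing, compound overnight, 37 °C, 5% CO2; Compound: one 20 µM compound dose with 1% DMSO; Read-out: GFP/RFP fluorescence ratio.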
SKN-1 block: C. elegans SKN-1 inhibition. C. elegans VP596 Pgst-4::GFP/RFP ratio, acrylamide-induced, 24 h. inhibition, % at 21.8 µM. 0.49% of 360,000 active. AID 624304;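 active means interference check ratio from 0.5 to 1.5 plus GFP to RFP signal ratio inhibition reaching or exceeding a fixed threshold, cut at about 30% in these data, passing the limit was not always enough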
NR2E3 ag-1: agonists of human NR2E3 nuclear receptor; Q9Y5X4; CHO-S Gal4-NCOR/VP16-NR2E3 two-hybrid, luciferase; inhibition of corepressor binding, % at 3.98 µM; 0.35% of 360,000 active; AID 602229;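 active means inhibition above the mean of all tested compounds plus 3 SD, cut at about 70% in these data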;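 further: 0% = DMSO with NR2E3 transfected cells and 100% = cells lacking NR2E3 construct; higher means lower luciferase signal from less NR2E3 corepressor binding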
NR2E3 ag-2: activates human photoreceptor nuclear receptor NR2E3; inhibition of corepressor binding, % at 4.78 µM; GST-NR2E3/biotin-RetCOR TR-FRET, 1536-well; Q9Y5X4; 0.12% of 320,000 active; AID 2300;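 active means percent inhibition above the cutoff of mean plus 3 SD of all tested compounds, set per screening campaign, cut at about 20% in these data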;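 further: 0% = DMSO wells and 100% = biotin wells as full block of FRET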
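Test system: GST-NR2E3 and biotin-RetCOR proteins | Quantity: 1.35 nM GST-tagged NR2E3 final | Medium: Tris pH 7.5 | Also added: 7 nM biotin-RetCOR | Dosing: Compound at 4.8 µM, single dose | Timing: 5 h at 4 °C | Detection: Time-resolved FRET | Read-out basis: Percent inhibition | Benchmarks: Biotin wells as high control, 0.6% DMSO wells as low control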
Rev-erbA mod: Rev-erb alpha (human) modulation; P20393; Rev-erbα–FITC-DNA binding, fluorescence polarization, 90 min; activity, % at 10 µM; 0.79% of 370,000 active;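 active means activity above about 14%, limit read from the data; passing the limit was not always enough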;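 further: 0% = DMSO wells with 35 nM protein and 100% = DMSO wells with 750 nM protein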
Target sequence (P20393 whole entry, looked up): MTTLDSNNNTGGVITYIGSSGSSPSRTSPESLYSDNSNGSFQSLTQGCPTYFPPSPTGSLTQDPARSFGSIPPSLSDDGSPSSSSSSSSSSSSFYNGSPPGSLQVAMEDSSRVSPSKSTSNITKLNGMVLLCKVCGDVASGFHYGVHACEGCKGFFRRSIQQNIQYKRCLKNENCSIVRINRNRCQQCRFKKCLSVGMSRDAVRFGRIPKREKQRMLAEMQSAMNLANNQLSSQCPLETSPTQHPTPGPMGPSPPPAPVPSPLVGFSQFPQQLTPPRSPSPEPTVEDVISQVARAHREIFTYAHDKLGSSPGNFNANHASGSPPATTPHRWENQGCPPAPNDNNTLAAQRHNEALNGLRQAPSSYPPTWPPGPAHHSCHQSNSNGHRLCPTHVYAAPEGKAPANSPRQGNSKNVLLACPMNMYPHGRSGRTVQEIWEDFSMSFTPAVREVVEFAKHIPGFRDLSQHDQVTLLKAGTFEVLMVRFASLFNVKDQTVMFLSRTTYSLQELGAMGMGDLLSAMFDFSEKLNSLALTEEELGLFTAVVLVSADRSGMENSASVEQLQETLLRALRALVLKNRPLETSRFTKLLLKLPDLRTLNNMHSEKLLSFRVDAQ
NR2E3 ag conf: confirmation of human NR2E3 agonists. CHO-S mammalian two-hybrid NR2E3-NCOR, luciferase luminescence. shares compounds with NR2E3 ag-1. inhibition, % at 3.98 µM. 51% of 2,300 active. AID 624378;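 active means average inhibition above a cutoff equal to the mean inhibition of all tested compounds plus one SD, cut at about 70% in these data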;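 further: 0% = DMSO in NR2E3 cells and 100% = DMSO in cells lacking NR2E3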
VP16 counter: GAL4-VP16 reporter inhibition in NR2E3 agonist counterscreen; shares compounds with NR2E3 ag-1; CHO-S GAL4-VP16 luciferase reporter, luminescence; inhibition, % at 3.98 µM; 29% of 2,300 active;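 active means mean inhibition above a cutoff equal to the average over all tested compounds plus one standard deviation, cut at about 70% in these data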;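 further: luciferase from a UAS reporter driven by GAL4-VP16 transactivation; 0% = DMSO with VP16-transfected cells and 100% = DMSO with cells lacking VP16; higher means less reporter light so more repression of VP16 activity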
Starred values were filed as active, the others as inactive; / = no result shown. This is a sample that favours compounds with a hit; in the whole collection about 1.9% have one here.

SMILES | PG9 Ab binder | MT1-MMP act inh | SKN-1 block | NR2E3 ag-1 | NR2E3 ag-2 | Rev-erbA mod | NR2E3 ag conf | VP16 counter
Cn1nnnc1Sc1ncnc2scc(-c3cccc(F)c3)c12 | 2 | -7 | 7 | 48 | 3 | -1 | 9 | 30
COc1ccccc1CNS(=O)(=O)c1ccc(-c2cnc(C3CC3)o2)cc1 | -1 | -2 | 16 | 53 | 2 | 3 | 29 | 41
CC(=O)N1c2ccc(S(=O)(=O)N3CCC(C(=O)N4CCN(c5cccc(C(F)(F)F)c5)CC4)CC3)cc2CC1C (stereo not given) | -1 | 0 | -3 | 99* | -1 | 6 | 89* | 76*
COC(=O)c1cc2c(c3c4cc(OC)ccc4n(S(=O)(=O)c4ccc(C)cc4)c13)C(=O)N(C)C2 | -2 | / | / | / | / | 1 | / | /
CN(CC(=O)Nc1cccc(F)c1)C(=O)c1ccc(N2CCCCC2)c([N+](=O)[O-])c1 | -1 | 8 | 10 | 53 | 5 | 2 | 54 | 49
Cc1ccc(C(=O)N2CCN(c3ncccn3)CC2)cc1 | 2 | -5 | 16 | -7 | / | 1 | / | /
COc1ccc2c(=O)c3c(=O)n(CCc4ccccc4)c(C)nc3oc2c1 | -1 | -6 | -1 | -17 | / | 0 | / | /
CCn1nc(C)c(CNC(=O)c2cc(COc3ccc(F)cc3Cl)on2)c1C | 0 | -9 | -2 | 51 | 1 | 3 | 86* | 71*
NC(=S)N=Nc1c(O)n(CCCl)c2ccc(Cl)cc12 | -3 | 9 | -3 | 50 | 5 | -2 | 33 | 7
COc1ccc(C2Nc3ccccc3C(=O)N2Cc2ccncc2)cc1COc1ccc(NC(C)=O)cc1 (stereo not given) | / | / | / | / | / | 1 | / | /
CCOC(=O)C1=C(C)NC(=O)NC1c1ccc2c(c1)OCO2 (stereo not given) | 1 | -7 | -2 | 5 | 2 | -2 | / | /
Cc1ccsc1-c1nc(CSCC(=O)N2CCN(c3ccccc3)CC2)c(C)o1 | -2 | -4 | 2 | 58 | 4 | 0 | 35 | 27
C[C@H]1COc2cc(NCCCN3CCOCC3)ccc2S(=O)(=O)N1 | -1 | / | / | / | / | 3 | / | /
Cc1cc(N2CCN(c3ccccc3)CC2)nc(-c2ccccc2O)n1 | 2 | 1 | -5 | -24 | 2 | -4 | / | /
O=C(c1ccccc1)c1cc([N+](=O)[O-])ccc1N1CCOCC1 | 0 | 14 | 7 | -6 | 0 | 3 | / | /
Cc1ccc(CNc2nc(C)nc3sc4c(c23)CCC4)cc1 | 0 | -12 | 12 | 67 | 0 | 2 | 60 | 53
c1cc(CNc2ccc3c(c2)OCCO3)ccn1 | -1 | 3 | -1 | 62 | -4 | -6 | -4 | -2
Cc1ccc(S(=O)(=O)Nc2ccccc2-c2ccccc2NS(=O)(=O)c2ccc(C)cc2)cc1 | 0 | 1 | -5 | 45 | 1 | -5 | / | /
CNC(=O)c1cc(Oc2ccc(NC(=O)Nc3ccc(Cl)c(C(F)(F)F)c3)cc2)ccn1 | 0 | 7 | 0 | 92* | 5 | -3 | 99* | 81*
O=C(N[C@H](Cc1ccccc1)C(=O)NCC1CCCCC1)[C@H]1O[C@@H](n2ccc(=O)[nH]c2=O)[C@H](O)[C@@H]1O | 0 | / | / | / | / | -1 | / | /
Cc1ccc2c(CN(C)Cc3ccc(OC(F)F)cc3)cc(=O)oc2c1C | 1 | 3 | 10 | 56 | 0 | 6 | 43 | 54
CCc1c(C)nc(SCC(=O)c2cccs2)c(C#N)c1C | -3 | -53 | 15 | -242 | -3 | 3 | / | /
CC(=NNC(=S)Nc1ccccc1)c1ccccn1 | -3 | 13 | 16 | 85* | / | -3 | -29 | -15
